Assay results as given in ChEMBL document CHEMBL1125756, “Synthesis and antiarrhythmic activity of alpha-[(diarylmethoxy)methyl]-1-piperidineethanols” (1991).

Key:
Canis familiaris [1] = assay: […] 20 min after a dose of 5 mg/kg given intravenously over a 5-min period in normal dogs.; format: functional, Canis lupus familiaris; conditions: route intravenous
Canis familiaris [2] = assay: […] at the end of the dose.(5 mg/kg was given intravenously over a 5-min period in normal dogs.); format: functional, Canis lupus familiaris
Canis familiaris [3] = assay: Period of tachycardiac effect in conscious normal dogs; 0.5-2; format: functional, Canis lupus familiaris
Summary of the method: (§1)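 Conscious normal dogs, trained to sit quietly while sling-restrained, received 5 mg/kg iv over 5 min, as in the ligated-dog protocol. Heart rate came from continuous limb lead II ECG at control, end of dose, 20 min and 1 h. Dogs above 140 beats/min were followed until the rate fell to 140. Degree was graded severe ≥200, moderate 160–199, slight <160 with a rise ≥20, none ≤20 change. Duration was graded long >2 h, moderate 0.5–2 h, short <0.5 h.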

Canis familiaris [4] = assay: Degree of tachycardia in conscious normal dogs; 160-199; format: functional, Canis lupus familiaris
Summary of the method: (§2)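 Conscious normal dogs, trained to sit quietly while sling restrained, were given 5 mg/kg iv as an infusion over 5 min in isotonic saline. Heart rate came from continuous limb lead II ECG during a control period, at end of dose, and at 20 min and 1 h. Degree bands were ≥200, 160–199, and <160 beats/min after a rise of ≥20. Duration bands were >2 h, 0.5–2 h and <0.5 h. Two dogs were used.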

Canis familiaris [5] = assay: Percent of normal beats 1 hr after 5 mg/kg given over 5 min by i.v. infusion.; format: functional, Canis lupus familiaris; conditions: route intravenous
Summary of the method: (§3)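 Coronary-artery-ligated dogs with ventricular arrhythmias received 5 mg/kg iv in 10–20 mL isotonic saline, infused over 5 min. Limb lead II ECG was monitored continuously for up to 6 h or until activity ended. Percent normal sinus beats was scored at control, end of dose, 20 min and 1 h. Results are mean ± SEM for n≥3 and mean ± SD for n=2.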

Canis familiaris [6] = assay: Percent of normal beats 20 min after 5 mg/kg given over 5 min by i.v. infusion.; format: functional, Canis lupus familiaris; conditions: route intravenous; summary of the method: as §3
Canis familiaris [7] = assay: Percent of normal beats after 5 mg/kg given over 5 min by i.v. infusion.; format: functional, Canis lupus familiaris; conditions: route intravenous; summary of the method: as §3
Canis familiaris [8] = assay: […] 1 h after a dose of 5 mg/kg given intravenously over a 5-min period in normal dogs.; format: functional, Canis lupus familiaris; conditions: route intravenous
Canis familiaris [9] = assay: Activity rating following 5 mg/kg i.v. administration.; conditions: route intravenous
Canis familiaris [10] = assay: Degree of tachycardia in conscious normal dogs.; format: functional, Canis lupus familiaris; summary of the method: as §1
Canis familiaris [11] = assay: Period of tachycardiac effect in conscious normal dogs; format: functional, Canis lupus familiaris; summary of the method: as §2
Canis familiaris [12] = assay: […] 1 h after a dose of 5 mg/kg given intravenously over a 5-min period […].; format: functional, Canis lupus familiaris; conditions: route intravenous
Summary of the method: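 Dogs with coronary artery ligation and ventricular arrhythmia received 5 mg/kg iv in 10–20 mL isotonic saline, infused over 5 min. Limb lead II ECG was monitored continuously for up to 6 h. Percent normal sinus beats was scored at control, at end of dose, and at 20 min and 1 h. Values are mean ± SEM for three or more animals and mean ± SD for two.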

Canis familiaris [13] = assay: Degree of tachycardiac effect in conscious normal dogs

SMILES: Cc1ccccc1C(OCC(O)CN1C(C)CCCC1C)c1ccccc1 (configuration not stated)
- Heart rate (Canis familiaris [1]): 153 beats min-1
- Heart rate (Canis familiaris [2]): 153 beats min-1
- Rating (Canis familiaris [3]): 0.5 h
- Rating (Canis familiaris [4]): 160 beats min-1
- Normal beats (Canis familiaris [5]): 81%
- Normal beats (Canis familiaris [6]): 71%
- Normal beats (Canis familiaris [7]): 87%
- Heart rate (Canis familiaris [8]): 134 beats min-1
- Activity rating (Canis familiaris [9]): 68

SMILES: C[N+](C)(C)CC(O)COC(c1ccccc1)c1ccccc1 (configuration not stated)
- Heart rate (Canis familiaris [1]): 135 beats min-1
- Heart rate (Canis familiaris [2]): 242 beats min-1
- Rating (Canis familiaris [3]): 0.5 h
- Rating (Canis familiaris [10]): >200 beats min-1
- Normal beats (Canis familiaris [5]): 0%
- Normal beats (Canis familiaris [6]): 1%
- Normal beats (Canis familiaris [7]): 52%
- Heart rate (Canis familiaris [8]): 118 beats min-1
- Activity rating (Canis familiaris [9]): 9

SMILES: CC1CCCC(C)N1CC(O)CNC(c1ccccc1)c1ccccc1.Cl.Cl (configuration not stated)
- Heart rate (Canis familiaris [1]): 132 beats min-1
- Heart rate (Canis familiaris [2]): 141 beats min-1
- Rating (Canis familiaris [10]): <160 beats min-1
- Normal beats (Canis familiaris [5]): 30%
- Normal beats (Canis familiaris [6]): 47%
- Normal beats (Canis familiaris [7]): 92%
- Rating (Canis familiaris [11]): <0.5 h
- Heart rate (Canis familiaris [8]): 122 beats min-1
- Activity rating (Canis familiaris [9]): 44

SMILES: Cc1cccc(C)c1C(OCC(O)CN1C(C)CCCC1C)c1c(C)cccc1C (configuration not stated)
- Normal beats (Canis familiaris [5]): 54%
- Normal beats (Canis familiaris [6]): 76%
- Normal beats (Canis familiaris [7]): 49%
- Activity rating (Canis familiaris [9]): 47

SMILES: CC1CCC(C)N1CC(O)COC(c1ccccc1)c1ccccc1 (configuration not stated)
- Heart rate (Canis familiaris [1]): 117 beats min-1
- Heart rate (Canis familiaris [2]): 140 beats min-1
- Rating (Canis familiaris [3]): 0.5 h
- Rating (Canis familiaris [10]): <160 beats min-1
- Normal beats (Canis familiaris [5]): 12%
- Normal beats (Canis familiaris [6]): 39%
- Normal beats (Canis familiaris [7]): 96%
- Heart rate (Canis familiaris [8]): 102 beats min-1
- Activity rating (Canis familiaris [9]): 36

SMILES: CC(OCC(O)CN1C(C)CCCC1C)c1ccccc1 (configuration not stated)
- Heart rate (Canis familiaris [1]): 101 beats min-1
- Heart rate (Canis familiaris [2]): 156 beats min-1
- Rating (Canis familiaris [10]): <160 beats min-1
- Normal beats (Canis familiaris [5]): 11%
- Normal beats (Canis familiaris [6]): 16%
- Normal beats (Canis familiaris [7]): 62%
- Rating (Canis familiaris [11]): >2 h
- Heart rate (Canis familiaris [8]): 144 beats min-1
- Activity rating (Canis familiaris [9]): 13

SMILES: CC1CCCC(C)N1CC(O)COC(c1ccccc1)c1ccccc1 (configuration not stated)
- Heart rate (Canis familiaris [1]): 171 beats min-1
- Heart rate (Canis familiaris [2]): 172 beats min-1
- Rating (Canis familiaris [3]): 0.5 h
- Rating (Canis familiaris [4]): 160 beats min-1
- Normal beats (Canis familiaris [5]): 53%
- Normal beats (Canis familiaris [6]): 67%
- Normal beats (Canis familiaris [7]): 88%
- Heart rate (Canis familiaris [8]): 150 beats min-1
- Activity rating (Canis familiaris [9]): 56

SMILES: CC1CCCC(C)N1CC(O)CSC(c1ccccc1)c1ccccc1 (configuration not stated)
- Heart rate (Canis familiaris [1]): 148 beats min-1
- Heart rate (Canis familiaris [2]): 185 beats min-1
- Rating (Canis familiaris [4]): 160 beats min-1
- Normal beats (Canis familiaris [5]): 42%
- Normal beats (Canis familiaris [6]): 49%
- Normal beats (Canis familiaris [7]): 95%
- Heart rate (Canis familiaris [12]): 148 beats min-1
- Rating (Canis familiaris [11]): <0.5 h
- Activity rating (Canis familiaris [9]): 51

SMILES: Cc1ccccc1C(OCC(O)CN1CCCCC1C)c1ccccc1C.O=C(O)C(=O)O (configuration not stated)
- Normal beats (Canis familiaris [5]): 24%
- Normal beats (Canis familiaris [6]): 44%
- Normal beats (Canis familiaris [7]): 49%
- Activity rating (Canis familiaris [9]): 36

SMILES: CCN(CC)CCNC(=O)c1ccc(N)cc1.Cl [PROCAINAMIDE HYDROCHLORIDE]
- Normal beats (Canis familiaris [5]): 34%
- Normal beats (Canis familiaris [6]): 66%
- Normal beats (Canis familiaris [7]): 72%
- Activity rating (Canis familiaris [9]): 52

SMILES: CCN(CC)CC(=O)Nc1c(C)cccc1C.Cl
- Normal beats (Canis familiaris [5]): 9%
- Normal beats (Canis familiaris [6]): 23%
- Normal beats (Canis familiaris [7]): 86%
- Activity rating (Canis familiaris [9]): 20

SMILES: Cc1ccccc1C(OCC(O)CN1CCCCC1)c1ccccc1C.O=C(O)C(=O)O (configuration not stated)
- Normal beats (Canis familiaris [5]): 16%
- Normal beats (Canis familiaris [6]): 31%
- Normal beats (Canis familiaris [7]): 79%
- Activity rating (Canis familiaris [9]): 21

SMILES: COc1ccccc1C(OCC(O)CN1C(C)CCCC1C)c1ccccc1OC (configuration not stated)
- Heart rate (Canis familiaris [1]): 232 beats min-1
- Heart rate (Canis familiaris [2]): 234 beats min-1
- Rating (Canis familiaris [10]): >200 beats min-1
- Normal beats (Canis familiaris [5]): 33%
- Normal beats (Canis familiaris [6]): 62%
- Normal beats (Canis familiaris [7]): 100%
- Rating (Canis familiaris [11]): >2 h
- Heart rate (Canis familiaris [8]): 232 beats min-1
- Activity rating (Canis familiaris [9]): 57

SMILES: Cc1cccc(C)c1C(OCC(O)CN1C(C)CCCC1C)c1ccccc1 (configuration not stated)
- Normal beats (Canis familiaris [5]): 16%
- Normal beats (Canis familiaris [6]): 19%
- Normal beats (Canis familiaris [7]): 60%
- Activity rating (Canis familiaris [9]): 8

SMILES: CN(C)CC(O)COC(c1ccccc1)c1ccccc1.Cl (configuration not stated)
- Heart rate (Canis familiaris [1]): 115 beats min-1
- Heart rate (Canis familiaris [2]): 121 beats min-1
- Normal beats (Canis familiaris [5]): 15%
- Normal beats (Canis familiaris [6]): 25%
- Normal beats (Canis familiaris [7]): 61%
- Heart rate (Canis familiaris [8]): 110 beats min-1
- Rating (Canis familiaris [13]): < 20 beats min-1
- Activity rating (Canis familiaris [9]): 19

SMILES: CC1CCCC(C)[N+]1(C)CC(O)COC(c1ccccc1)c1ccccc1.[Cl-] (configuration not stated)
- Heart rate (Canis familiaris [1]): 152 beats min-1
- Heart rate (Canis familiaris [2]): 167 beats min-1
- Rating (Canis familiaris [4]): 160 beats min-1
- Normal beats (Canis familiaris [5]): 28%
- Normal beats (Canis familiaris [6]): 33%
- Normal beats (Canis familiaris [7]): 15%
- Rating (Canis familiaris [11]): <0.5 h
- Heart rate (Canis familiaris [8]): 101 beats min-1
- Activity rating (Canis familiaris [9]): 15

SMILES: Cc1ccccc1C(OCC(O)CN1C(C)CCCC1C)c1ccccc1C (configuration not stated)
- Heart rate (Canis familiaris [1]): 113 beats min-1
- Heart rate (Canis familiaris [2]): 153 beats min-1
- Rating (Canis familiaris [10]): <160 beats min-1
- Normal beats (Canis familiaris [5]): 50%
- Normal beats (Canis familiaris [6]): 68%
- Normal beats (Canis familiaris [7]): 87%
- Rating (Canis familiaris [11]): <0.5 h
- Heart rate (Canis familiaris [8]): 142 beats min-1
- Activity rating (Canis familiaris [9]): 51
